Measured values reported in article PMC11650976 (Dalton Transactions (Cambridge, England : 2003), 2024).

Assays:
[1] = tested on: MDA-MB-231 cancer cells; experiment: Whole cellular uptake of Au; assay type: cell-based, human; conditions: 10 μM for 18 h, GFAAS
Summary of the method: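 Adherent MDA-MB-231 cells were incubated with the test compound at 10 μM for 18 h. Whole-cell gold content was then measured by graphite furnace AAS. Data are mean ± s.e.m. (n = 3), compared by ordinary one-way ANOVA.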

[2] = tested on: MDA-MB-231 (triple negative breast cancer cell); experiment: In vitro cytotoxicity; assay type: cell-based, human; conditions: for IC50: read-out: IC50 MDA-MB-231, 72 h, MTT, mean ± S.D (n = 6)
Summary of the method: (§1)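 Adherent cancer cells were exposed to test compound for 72 h. The series was a 3-fold dilution starting at 100 μM.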

[3] = tested on: BT-333 (glioblastoma); experiment: In vitro cytotoxicity; assay type: cell-based, human; conditions: read-out: IC50 BT-333; 72 h, MTT, mean ± S.D (n = 6)
Summary of the method: as §1

[4] = tested on: MRC5 (human lung fibroblast); experiment: Cytotoxicity in normal cells MRC5; assay type: cell-based; conditions: read-out: IC50 MRC5; mean ± S.D (n = 6)
[5] = tested on: MDA-MB-231 cells; experiment: Intracellular ROS determination; assay type: cell-based, human; conditions: 10 μM, 90 minutes, DCF-DA, FACS
Summary of the method: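 MDA-MB-231 cells were exposed to the test compound at 5 and 10 μM. The text gives 90 min of exposure, and the figure legend gives 2 h. Cells were then stained with 2′,7′-dichlorodihydrofluorescein diacetate, and intracellular fluorescence was read by flow cytometry at 488 nm. Groups were compared by ordinary one-way ANOVA.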

[6] = tested on: mitochondria of MDA-MB-231 cancer cells; experiment: Mitochondria uptake of Au; assay type: cell-based, human; conditions: 10 μM for 18 h, 20 million cells, GFAAS, n = 2
Summary of the method: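 MDA-MB-231 cells (20 million) were treated with test compound at 10 μM for 18 h. Standard fractionation then gave pure mitochondria, and gold content was measured by GFAAS. Data are mean ± s.e.m. (n = 2), compared by ordinary one-way ANOVA.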

[7] = Solution stability in DMEM; assay type: physicochemical; conditions: 48 h, reading at λ = 260 nm
[8] = tested on: MDA-MB-231 cells; experiment: Mitochondria membrane potential determination using TMRE dye; assay type: cell-based, human; conditions: for effect on mitochondria membrane potential (TMRE fluorescence): 5 and 10 μM for 2 hours

[Au+].[Cl-].c1ccc(P(c2ccccc2)c2ccccc2P(c2ccccc2)c2ccccc2)cc1.c1ccc(P(c2ccccc2)c2ccccc2P(c2ccccc2)c2ccccc2)cc1 [1-PF6, bis-[1,2-bis-(diphenylphosphino)benzene]gold(I)]
whole cell uptake (Au content) [1]: taken up more effectively compared to 1-AuCl4 | fold more cytotoxic than Au(III) 3-PF6 counterpart (IC50) ([2]; in both cancer cell lines tested (MDA-MB-231, BT-333)): 4–16 fold | IC50 [2]: 0.3 ± 0.1 µM | IC50 [3]: 0.38 ± 0.02 µM | IC50 [4]: 1.91 ± 0.03 µM

bis-[1,2-bis-(diphenylphosphino)benzene]gold(III) chloride [3-AuCl4]
whole cell uptake (Au content) [1]: significantly higher whole cell uptake compared to their Au(I) counterparts | IC50 [2]: 1.52 ± 0.21 µM | IC50 [3]: 1.38 ± 0.23 µM | intracellular ROS produced [5]: significant difference in the ROS produced by 3-AuCl4 compared to 1-Cl | IC50 [4]: 4.47 ± 0.05 µM | mitochondria uptake (Au) [6]: 375 nmol/20 million cells | solution stability in DMEM [7]: showed solution stability for 48 h but significant reduction in peak intensity after 1 h of incubation | decrease in TMRE fluorescence intensity (mitochondria membrane potential) ([8]; 10 μM, 2 hours): about 53% | effect on mitochondria membrane potential (TMRE fluorescence) [8]: concentration dependent decrease in fluorescence intensity

[Au+].[Cl-].c1ccc(P(c2ccccc2)c2ccccc2P(c2ccccc2)c2ccccc2)cc1.c1ccc(P(c2ccccc2)c2ccccc2P(c2ccccc2)c2ccccc2)cc1 [1-Cl, bis-[1,2-bis-(diphenylphosphino)benzene]gold(I)]
whole cell uptake (Au content) [1]: taken up more effectively compared to 1-AuCl4 | IC50 [2]: 1.14 ± 0.12 µM | IC50 [3]: 0.41 ± 0.2 µM | IC50 [4]: 1.35 ± 0.04 µM | mitochondria uptake (Au) [6]: 214.5 nmol/20 million cells | solution stability in DMEM [7]: stable in DMEM for 48 h without the formation of new adducts or reduction in peak intensity | effect on mitochondria membrane potential (TMRE fluorescence) [8]: did not affect the mitochondria membrane potential significantly

[Au+].[Cl-].c1ccc(P(c2ccccc2)c2ccccc2P(c2ccccc2)c2ccccc2)cc1.c1ccc(P(c2ccccc2)c2ccccc2P(c2ccccc2)c2ccccc2)cc1 [1-BF4, bis-[1,2-bis-(diphenylphosphino)benzene]gold(I)]
IC50 [2]: 0.82 ± 0.11 µM | IC50 [3]: 0.66 ± 0.02 µM

[Au+].[Cl-].c1ccc(P(c2ccccc2)c2ccccc2P(c2ccccc2)c2ccccc2)cc1.c1ccc(P(c2ccccc2)c2ccccc2P(c2ccccc2)c2ccccc2)cc1 [1-AuCl4, bis-[1,2-bis-(diphenylphosphino)benzene]gold(I)]
IC50 [2]: 1.78 ± 0.15 µM | IC50 [3]: 1.3 ± 0.04 µM | IC50 [4]: 0.93 ± 0.02 µM

bis-[1,2-bis-(diphenylphosphino)benzene]gold(III) chloride [3-PF6]
whole cell uptake (Au content) [1]: significantly higher whole cell uptake compared to their Au(I) counterparts | IC50 [2]: 4.92 ± 0.21 µM | IC50 [3]: 1.76 ± 0.12 µM
